Our source for the IC50, Ratio IC50 and Ki values is ChEMBL document CHEMBL1944519 (Bioorg Med Chem, 2012).

Assay [1] deals with T1, Steryl-sulfatase (Homo sapiens, UniProt P08842).
T1 sequence (P08842 whole entry): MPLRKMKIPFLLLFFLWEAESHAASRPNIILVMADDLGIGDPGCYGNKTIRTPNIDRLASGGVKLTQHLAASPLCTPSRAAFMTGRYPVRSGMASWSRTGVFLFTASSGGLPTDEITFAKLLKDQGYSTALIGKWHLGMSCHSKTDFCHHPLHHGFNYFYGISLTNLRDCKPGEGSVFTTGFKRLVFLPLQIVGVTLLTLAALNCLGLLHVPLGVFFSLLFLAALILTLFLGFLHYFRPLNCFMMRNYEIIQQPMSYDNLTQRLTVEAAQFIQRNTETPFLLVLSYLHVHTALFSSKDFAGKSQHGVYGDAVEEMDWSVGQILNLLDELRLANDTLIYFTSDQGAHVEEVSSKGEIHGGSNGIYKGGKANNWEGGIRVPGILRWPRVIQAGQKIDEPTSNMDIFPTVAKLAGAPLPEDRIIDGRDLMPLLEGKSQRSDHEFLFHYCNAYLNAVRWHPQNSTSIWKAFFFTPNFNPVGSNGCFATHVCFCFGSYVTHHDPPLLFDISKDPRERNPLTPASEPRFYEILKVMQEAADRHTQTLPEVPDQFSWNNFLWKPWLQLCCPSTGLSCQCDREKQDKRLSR
The assay can be described thus: Inhibition of steroid sulfatase using 4-methylumbelliferyl sulfate as substrate after 10 mins by spectrofluorimeter plate reader. Put shortly: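 Human placental STS, purified, used at 10 nM final with 200 μM 4-MUS (Km level). Assay buffer 0.1 M Tris-HCl pH 7.0, 0.01% Triton X-100, 5% DMSO, 25 °C. Inhibitor dilutions in DMSO/Tris (1:1), enzyme added last. 4-MU release read by fluorescence (ex 360, em 460) over 10 min, in triplicate. IC50 from percent activity vs log[I], fitted with a slope-factor equation plus background term.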

Assay [2] has as its target T2, Steryl-sulfatase (Homo sapiens) (UniProt P08842).
T2 sequence (whole entry): T1 sequence (P08842 whole entry)
The assay can be described thus: Ratio of 17beta-3'-trifluoromethylbenzylest radiol IC50 to compound IC50 for steroid sulfatase.

For assay [3], the target named is T1, Steryl-sulfatase. The assay can be described thus: Mixed type inhibition of steroid sulfatase using 4-methylumbelliferyl sulfate as substrate by Lineweaver-Burk plot analysis. In short, it runs like this:
(§1)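 Kinetics used purified human placental STS at 10 nM final, 25 °C. Inhibitor was fixed at 75, 50 or 25 nM final (plus an inhibitor-free control) against 4-MUS from 83.3 to 500 μM final, in 0.1 M Tris-HCl pH 7.0. Initial rates (RFU/s) were measured by fluorescence in triplicate and plotted as Lineweaver–Burk. Slopes and intercepts were replotted with mixed-type equations to give Ki and αKi.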

Assay [4] has as its target T1, Steryl-sulfatase. The experiment in a line: Inhibition of steroid sulfatase using 4-methylumbelliferyl sulfate as substrate by Lineweaver-Burk plot analysis. In short, it runs like this: as §1

As a reminder, the IC50 is the midpoint of a concentration-inhibition curve. Lower therefore signals higher potency. The term Ki denotes a dissociation constant, usually derived from enzyme kinetics or from competition with a known ligand.

Compound `C[C@]12CC[C@@H]3c4ccc(O)cc4CC[C@H]3[C@@H]1CC[C@@]2(O)Cc1cccc(C(F)(F)F)c1` registered an IC50 in assay [1] of 126 nM.
For `C[C@]12CC[C@@H]3c4ccc(O)cc4CC[C@H]3[C@@H]1CC[C@@H]2NS(=O)(=O)c1cccc(C(F)(F)F)c1`, the Ratio IC50 in assay [2] stood at 6. This compound came in with an IC50 in assay [1] of 23 nM.
Turning to `C[C@]12CC[C@@H]3c4ccc(O)cc4CC[C@H]3[C@@H]1CC[C@@H]2NS(=O)(=O)c1ccccc1Br`, in assay [1], the IC50 worked out at 493 nM.
On the same count and under the same terms, the figure for `Cc1ccc(S(=O)(=O)N[C@H]2CC[C@H]3[C@@H]4CCc5cc(O)ccc5[C@H]4CC[C@]23C)cc1` is 207 nM; for `Cc1ccc(S(=O)(=O)N[C@@H]2CC[C@H]3[C@@H]4CCc5cc(O)ccc5[C@H]4CC[C@]23C)cc1` it is 341 nM; for `C[C@]12CC[C@@H]3c4ccc(O)cc4CC[C@H]3[C@@H]1CC[C@@H]2NS(=O)(=O)c1cccc([N+](=O)[O-])c1` it is 90 nM.
For `C[C@]12CC[C@@H]3c4ccc(O)cc4CC[C@H]3[C@@H]1CC[C@@H]2NS(=O)(=O)c1ccc(C(F)(F)F)cc1`, in assay [1], the IC50 is 73 nM.
Same read-out and setting: the value for `CCCCCc1ccc(S(=O)(=O)N[C@H]2CC[C@H]3[C@@H]4CCc5cc(O)ccc5[C@H]4CC[C@]23C)cc1` was 51 nM.
The same measure, in the same setting: the value for `C[C@]12CC[C@@H]3c4ccc(O)cc4CC[C@H]3[C@@H]1CC[C@@H]2NS(=O)(=O)Cc1ccccc1` was 364 nM.
The same measure, in the same setting: the value for `CCCCc1ccc(S(=O)(=O)N[C@H]2CC[C@H]3[C@@H]4CCc5cc(O)ccc5[C@H]4CC[C@]23C)cc1` was 26 nM; that for `C[C@]12CC[C@@H]3c4ccc(O)cc4CC[C@H]3[C@@H]1CC[C@@H]2NS(=O)(=O)c1cccc(Cl)c1` was 67 nM.
Take `C[C@]12CC[C@@H]3c4ccc(O)cc4CC[C@H]3[C@@H]1CC[C@@H]2NS(=O)(=O)c1cccc(OC(F)(F)F)c1`: the IC50 in assay [1] was determined as 74 nM.
In assay [1], `Cc1ccc(S(=O)(=O)O[C@H]2CC[C@H]3[C@@H]4CCc5cc(O)ccc5[C@H]4CC[C@]23C)cc1` showed an IC50 of 293 nM.
On the same count and under the same terms, the figure for `C[C@]12CC[C@@H]3c4ccc(O)cc4CC[C@H]3[C@@H]1CC[C@@H]2NS(=O)(=O)c1cccc(C#N)c1` is 137 nM; for `C[C@]12CC[C@@H]3c4ccc(O)cc4CC[C@H]3[C@@H]1CC[C@@H]2NC(=O)c1cccc(C(F)(F)F)c1` it is 749 nM.
Turning to `CCCc1ccc(S(=O)(=O)N[C@H]2CC[C@H]3[C@@H]4CCc5cc(O)ccc5[C@H]4CC[C@]23C)cc1`, in assay [1], the IC50 turned out to be 44 nM.
Same read-out and setting: the value for `C[C@]12CC[C@@H]3c4ccc(O)cc4CC[C@H]3[C@@H]1CC[C@@H]2NS(=O)(=O)c1ccc(-c2ccccc2)cc1` was 9 nM; that for `Cc1ccc(CS(=O)(=O)N[C@H]2CC[C@H]3[C@@H]4CCc5cc(O)ccc5[C@H]4CC[C@]23C)cc1` was 261 nM; that for `CC(C)c1ccc(S(=O)(=O)N[C@H]2CC[C@H]3[C@@H]4CCc5cc(O)ccc5[C@H]4CC[C@]23C)cc1` was 62 nM.
On the same count and under the same terms, the value for `C[C@]12CC[C@@H]3c4ccc(O)cc4CC[C@H]3[C@@H]1CC[C@@]2(O)Cc1ccc(-c2ccccc2)cc1` was 35 nM.
For the compound `C[C@]12CC[C@@H]3c4ccc(O)cc4CC[C@H]3[C@@H]1CC[C@@H]2NS(=O)(=O)c1cccc(Br)c1`, the Ki in assay [3] and in assay [4] was 23 nM in each case. Besides, the IC50 in assay [1] is 25 nM.
`C[C@]12CC[C@@H]3c4ccc(O)cc4CC[C@H]3[C@@H]1CC[C@@H]2NS(=O)(=O)c1ccc(Oc2ccccc2)cc1` registered an IC50 in assay [1] of 39 nM.
Same read-out and setting: the value for `C[C@]12CC[C@@H]3c4ccc(O)cc4CC[C@H]3[C@@H]1CC[C@@H]2NS(=O)(=O)c1ccc2ccccc2c1` was 20 nM; that for `C[C@]12CC[C@@H]3c4ccc(O)cc4CC[C@H]3[C@@H]1CC[C@@H]2NS(=O)(=O)c1ccccc1` was 343 nM.
Consider `C[C@]12CC[C@@H]3c4ccc(O)cc4CC[C@H]3[C@@H]1CC[C@@H]2NS(=O)(=O)c1cccc(F)c1`, for which the IC50 in assay [1] came out at 112 nM.
Still for that read-out and setting: the value for `Cc1cccc(S(=O)(=O)N[C@H]2CC[C@H]3[C@@H]4CCc5cc(O)ccc5[C@H]4CC[C@]23C)c1` was 65 nM; that for `C[C@]12CC[C@@H]3c4ccc(O)cc4CC[C@H]3[C@@H]1CC[C@@H]2NS(=O)(=O)c1ccc(F)cc1` was 479 nM; that for `COc1cccc(S(=O)(=O)N[C@H]2CC[C@H]3[C@@H]4CCc5cc(O)ccc5[C@H]4CC[C@]23C)c1` was 193 nM.
The same measure, in the same setting: the figure for `C[C@]12CC[C@@H]3c4ccc(O)cc4CC[C@H]3[C@@H]1CC[C@@H]2NS(=O)(=O)c1ccc(Br)cc1` is 190 nM; for `C[C@]12CC[C@@H]3c4ccc(O)cc4CC[C@H]3[C@@H]1CC[C@@H]2NS(=O)(=O)c1ccc(Cl)cc1` it is 271 nM.
On to `CC(C)(C)c1ccc(S(=O)(=O)N[C@H]2CC[C@H]3[C@@H]4CCc5cc(O)ccc5[C@H]4CC[C@]23C)cc1`, for which the IC50 in assay [1] came to 18 nM.
Turning to `C[C@]12CC[C@@H]3c4ccc(O)cc4CC[C@H]3[C@@H]1CC[C@@]2(O)Cc1ccc2ccccc2c1`, the IC50 in assay [1] is 120 nM.
